In ChEMBL document CHEMBL1133742, “17beta-O-Aminoalkyloximes of 5beta-androstane-3beta,14beta-diol with digitalis-like activity: synthesis, cardiotonic activity, structure-activity relationships, and molecular modeling of the Na(+),K(+)-ATPase receptor” (J Med Chem, 2000):

What was measured:
Cavia porcellus [1] = assay: Compound dose producing 80% of increase in dP/dt in anesthetized guinea pig during slow intravenous infusion of 41.4 uM solution.; assay type: functional
Procedure, shortened: (§1)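 Anesthetized guinea pigs with jugular vein cannula and tracheal intubation (spontaneous respiration); +dP/dt recorded. Compound dissolved in DMSO, diluted with physiological solution to 1% DMSO final, infused IV at 0.16 mL/min until death or up to 90 min. Starting infusate concentration was based on the atrial EC50. Doses for maximal inotropic effect and for death determined; ED80 taken from dose–response curves. Means ± SEM where possible.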

[2] = molecular target: Sodium/potassium-transporting ATPase; assay: In vitro inhibitory concentration against dog kidney Na+/K+ ATPase; assay type: protein-complex assay, Canis lupus familiaris
Procedure, shortened: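 Na+,K+-ATPase isolated and purified from dog kidney. Inhibition measured as percent hydrolysis of 32P-ATP with versus without compound. […] Single-concentration entries report percent inhibition at the stated concentration. Compounds tested within 1–4 h of dissolution.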

Cavia porcellus [3] = assay: Compound dose producing maximum increase in dP/dt, in anesthetized guinea pig during slow intravenous infusion of 41.4 uM solution.; assay type: functional; procedure, shortened: as §1
Cavia porcellus [4] = assay: Compound dose causing lethality in anesthetized guinea pig during slow intravenous infusion of 41.4 uM solution.; assay type: toxicity, organism-based; conditions: in vivo; procedure, shortened: as §1
Cavia porcellus [5] = species on record: Cavia porcellus; assay: Concentration producing 50% of the maximal increase in the force of contraction in isolated guinea pig left atrium; assay type: functional; conditions: Cardiac atrium
Procedure, shortened: (§2)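 Isolated guinea pig atria in solution bubbled with 95% O2/5% CO2, field-stimulated by platinum electrodes at 1 Hz (1 ms square pulses, twice threshold voltage). After 60 min equilibration, cumulative concentrations added, each held until maximal response or arrhythmia.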

Cavia porcellus [6] = assay: Compound dose producing maximum inotropic effect in anesthetized guinea pig during slow intravenous infusion of 41.4 uM solution.; assay type: functional; procedure, shortened: as §1
[7] = Percent increase in force of contraction in vitro determined using electrically driven guinea pig left atrium.; assay type: functional; conditions: Cavia porcellus, Cardiac atrium; procedure, shortened: as §2
Cavia porcellus [8] = assay: Compound dose producing maximum inotropic effect in anesthetized guinea pig during slow intravenous infusion of 375 uM solution.; assay type: functional; procedure, shortened: as §1
Cavia porcellus [9] = assay: Compound dose causing lethality in anesthetized guinea pig during slow intravenous infusion of 375 uM solution.; assay type: toxicity, organism-based; conditions: in vivo; procedure, shortened: as §1
Cavia porcellus [10] = assay: Compound dose producing maximum increase in dP/dt, in anesthetized guinea pig during slow intravenous infusion of 375 uM solution.; assay type: functional; procedure, shortened: as §1
Cavia porcellus [11] = assay: Compound dose producing 80% of increase in dP/dt in anesthetized guinea pig during slow intravenous infusion of 375 uM solution.; assay type: functional; procedure, shortened: as §1
Cavia porcellus [12] = assay: Compound dose producing maximum increase in dP/dt, in anesthetized guinea pig during slow intravenous infusion of 11.0 uM solution.; assay type: functional; procedure, shortened: as §1
[13] = In vitro maximum inotropic effect on contractile force of an electrically driven guinea pig left atrium.; assay type: functional, Cavia porcellus, Cardiac atrium; procedure, shortened: as §2
Cavia porcellus [14] = assay: Compound dose producing maximum inotropic effect in anesthetized guinea pig during slow intravenous infusion of 11.0 uM solution.; assay type: functional; procedure, shortened: as §1
Cavia porcellus [15] = assay: Compound dose causing lethality in anesthetized guinea pig during slow intravenous infusion of 11.0 uM solution.; assay type: toxicity, organism-based; conditions: in vivo; procedure, shortened: as §1
Cavia porcellus [16] = assay: Compound dose producing 80% of increase in dP/dt in anesthetized guinea pig during slow intravenous infusion of 11.0 uM solution.; assay type: functional; procedure, shortened: as §1
Cavia porcellus [17] = assay: Compound dose producing maximum increase in dP/dt, in anesthetized guinea pig during slow intravenous infusion of 1000 uM solution.; assay type: functional; procedure, shortened: as §1
Cavia porcellus [18] = assay: Compound dose causing lethality in anesthetized guinea pig during slow intravenous infusion of 1000 uM solution.; assay type: toxicity, organism-based; conditions: in vivo; procedure, shortened: as §1
Cavia porcellus [19] = assay: Compound dose producing 80% of increase in dP/dt in anesthetized guinea pig during slow intravenous infusion of 1000 uM solution.; assay type: functional; procedure, shortened: as §1
Cavia porcellus [20] = assay: Compound dose producing maximum inotropic effect in anesthetized guinea pig during slow intravenous infusion of 1000 uM solution.; assay type: functional; procedure, shortened: as §1
Cavia porcellus [21] = assay: Compound dose producing maximum inotropic effect in anesthetized guinea pig during slow intravenous infusion of 51.2 uM solution.; assay type: functional
Procedure, shortened: (§3)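 Anesthetized guinea pig; jugular vein cannula, trachea intubated, spontaneous respiration. After stabilization, compound in physiological solution with 1% DMSO (final) infused at 0.16 mL/min until death or up to 90 min. Infused concentration chosen from the paced guinea pig atria EC50. Read-out is +dP/dt. Doses for the maximal inotropic increase and for death were determined; ED80 (80% increase over basal) came from dose-response curves. Means ± SEM.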

Cavia porcellus [22] = assay: Compound dose causing lethality in anesthetized guinea pig during slow intravenous infusion of 51.2 uM solution.; assay type: toxicity, organism-based; conditions: in vivo; procedure, shortened: as §1
Cavia porcellus [23] = assay: Compound dose producing maximum increase in dP/dt, in anesthetized guinea pig during slow intravenous infusion of 51.2 uM solution.; assay type: functional; procedure, shortened: as §3
Cavia porcellus [24] = assay: Compound dose producing 80% of increase in dP/dt in anesthetized guinea pig during slow intravenous infusion of 51.2 uM solution.; assay type: functional; procedure, shortened: as §3
Cavia porcellus [25] = assay: Compound dose causing lethality in anesthetized guinea pig during slow intravenous infusion of 12.8 uM solution.; assay type: toxicity, organism-based; conditions: in vivo; procedure, shortened: as §1
Cavia porcellus [26] = assay: Compound dose producing maximum increase in dP/dt, in anesthetized guinea pig during slow intravenous infusion of 12.8 uM solution.; assay type: functional; procedure, shortened: as §1
Cavia porcellus [27] = assay: Compound dose producing maximum inotropic effect in anesthetized guinea pig during slow intravenous infusion of 12.8 uM solution.; assay type: functional; procedure, shortened: as §1
Cavia porcellus [28] = assay: Compound dose producing 80% of increase in dP/dt in anesthetized guinea pig during slow intravenous infusion of 12.8 uM solution.; assay type: functional; procedure, shortened: as §1
Cavia porcellus [29] = assay: Compound dose producing 80% of increase in dP/dt in anesthetized guinea pig during slow intravenous infusion of 220 uM solution.; assay type: functional; procedure, shortened: as §1
Cavia porcellus [30] = assay: Compound dose producing maximum increase in dP/dt, in anesthetized guinea pig during slow intravenous infusion of 220 uM solution.; assay type: functional; procedure, shortened: as §1
Cavia porcellus [31] = assay: Compound dose causing lethality in anesthetized guinea pig during slow intravenous infusion of 220 uM solution.; assay type: toxicity, organism-based; conditions: in vivo; procedure, shortened: as §1
Cavia porcellus [32] = assay: Compound dose producing maximum inotropic effect in anesthetized guinea pig during slow intravenous infusion of 220 uM solution.; assay type: functional; procedure, shortened: as §1

Molecule `C[C@]12CC[C@H](O)C[C@H]1CC[C@@H]1[C@@H]2CC[C@]2(C)[C@@H](/C=N/OCCCN)CC[C@]12O.O=C(O)C(=O)O` has an ED80 (Cavia porcellus [1]) of 0.24 µM/kg, an IC50 [2] of 0.02 µM and an Emax (Cavia porcellus [3]) of 163%. For the same molecule, the LD (Cavia porcellus [4]) was 0.663 µM/kg, the EC50 (Cavia porcellus [5]) was 0.18 µM and the Emax (Cavia porcellus [6]) was 0.435 µM/kg. It also gave an Emax [7] of 126%.
`CC(/C=N/OCCCN)=C\[C@H]1CC[C@]2(O)[C@@H]3CC[C@@H]4C[C@@H](O)CC[C@]4(C)[C@H]3CC[C@]12C.O=C(O)C(=O)O` showed an IC50 [2] of 0.2 µM, an Emax (Cavia porcellus [8]) of 0.884 µM/kg and an LD (Cavia porcellus [9]) of 1.67 µM/kg. It also gave an Emax (Cavia porcellus [10]) of 99%, an EC50 (Cavia porcellus [5]) of 0.17 µM and an ED80 (Cavia porcellus [11]) of 0.447 µM/kg. It also gave an Emax [7] of 90%.
In the case of `CN(C)CCO/N=C/C=C/[C@H]1CC[C@]2(O)[C@@H]3CC[C@@H]4C[C@@H](O)CC[C@]4(C)[C@H]3CC[C@]12C.O=C(O)C(=O)O`, the IC50 [2] is reported as 0.03 µM, the Emax (Cavia porcellus [12]) is reported as 110% and the “Concentration giving maximal inotropic effect” value [13] is reported as 0.3 µM. For the same molecule, the Emax (Cavia porcellus [14]) was 0.275 µM/kg, the LD (Cavia porcellus [15]) was 0.385 µM/kg and the EC50 (Cavia porcellus [5]) was 0.057 µM. It also gave an ED80 (Cavia porcellus [16]) of 0.185 µM/kg and an Emax [7] of 191%.
For `C[C@]12CC[C@H](O)C[C@H]1CC[C@@H]1[C@@H]2CC[C@]2(C)[C@@H](/C=N/OCCCCN)CC[C@]12O.O=C(O)C(=O)O`, the IC50 [2] was 0.5 µM, the Emax (Cavia porcellus [17]) was 148% and the LD (Cavia porcellus [18]) was 14.8 µM/kg. It also gave an EC50 (Cavia porcellus [5]) of 2.9 µM, an ED80 (Cavia porcellus [19]) of 1.41 µM/kg and an Emax (Cavia porcellus [20]) of 5.03 µM/kg. It also gave an Emax [7] of 92%.
With `C[C@H]1O[C@@H](O[C@H]2[C@@H](O)C[C@H](O[C@H]3[C@@H](O)C[C@H](O[C@H]4CC[C@@]5(C)[C@H](CC[C@@H]6[C@@H]5C[C@@H](O)[C@]5(C)[C@@H](C7=CC(=O)OC7)CC[C@]65O)C4)O[C@@H]3C)O[C@@H]2C)C[C@H](O)[C@@H]1O` [DIGOXIN] the “dose to obtain Emax” value (Cavia porcellus [21]) was 0.576 µM/kg, the “Concentration giving maximal inotropic effect” value [13] was 1 µM and the LD (Cavia porcellus [22]) was 1.25 µM/kg. For the same molecule, the Emax (Cavia porcellus [23]) was 167%, the EC50 (Cavia porcellus [5]) was 0.38 µM and the ED80 (Cavia porcellus [24]) was 0.205 µM/kg. The Emax [7] was 184%.
Work on `CC(/C=N/OCCN)=C\[C@H]1CC[C@]2(O)[C@@H]3CC[C@@H]4C[C@@H](O)CC[C@]4(C)[C@H]3CC[C@]12C.O=C(O)/C=C/C(=O)O` yielded an LD (Cavia porcellus [25]) of 0.292 µM/kg, an IC50 [2] of 0.03 µM and an Emax (Cavia porcellus [26]) of 152%. It also gave an Emax (Cavia porcellus [27]) of 0.201 µM/kg, an ED80 (Cavia porcellus [28]) of 0.128 µM/kg and an EC50 (Cavia porcellus [5]) of 0.07 µM. For the same molecule, the Emax [7] was 115%.
With `CN(C)CCO/N=C\CC[C@H]1CC[C@]2(O)[C@@H]3CC[C@@H]4C[C@@H](O)CC[C@]4(C)[C@H]3CC[C@]12C.O=C(O)C(=O)O` the IC50 [2] was 0.1 µM, the ED80 (Cavia porcellus [29]) was 0.814 µM/kg and the Emax (Cavia porcellus [30]) was 132%. For the same molecule, the LD (Cavia porcellus [31]) was 7.83 µM/kg, the EC50 (Cavia porcellus [5]) was 0.65 µM and the Emax (Cavia porcellus [32]) was 3.65 µM/kg. The Emax [7] was 150%.
